{"data": "Published values collected from several papers", "target": "Mu-type opioid receptor (OPRM1, Homo sapiens, UniProt P35372)", "observed": "ligand displacement", "note": "Protocols differ between the studies behind these lines."}
{"Compound": "O=C(Nc1ccc(S(=O)(=O)N2CCC(Cl)CC2)cc1)c1ccc([N+](=O)[O-])o1", "technique": "radioligand", "tested at": "10 µM", "inhibition": "1%"}
{"Compound": "CCN(Cc1ccccc1C(F)(F)F)C(=O)C1CCN(S(=O)(=O)c2ccc3[nH]ncc3c2)CC1", "technique": "radioligand", "tested at": "10 µM", "inhibition": "5%"}
{"Compound": "Ic1cccc2cnccc12", "technique": "radioligand", "tested at": "10 µM", "inhibition": "-4%"}
{"Compound": "CN1CCN(CCCOc2ccc(=O)n(-c3ccc(Cl)c(Cl)c3)n2)CC1", "tested at": "1 µM", "inhibition": "17.2%"}
{"Compound": "N#Cc1cc(Cn2c(N3CCCC3)nc3ccccc32)ccc1F", "tested at": "10 µM", "inhibition": "-6.78%"}
{"Compound": "COc1ccc(-n2nc(OCCCN3CCCCC3)ccc2=O)cc1", "tested at": "1 µM", "inhibition": "45.8%"}
{"Compound": "CCN(CC)c1ccc(C2Nc3ccc(C(=O)c4ccccc4)cc3NC3=C2C(=O)CC(C)(C)C3)cc1 (centres unmarked)", "technique": "radioligand", "tested at": "10 µM", "inhibition": "9%"}
{"Compound": "O=C(c1ccc(Cl)cc1)N(Cc1ccccc1)C1CCCCC1", "tested at": "10 µM", "inhibition": "10.9%"}
{"Compound": "CCCNc1nc2ccccc2n1Cc1ccc(Cl)cc1", "tested at": "10 µM", "inhibition": "12.4%"}
{"Compound": "COc1cc(NC(C)=O)c(Cl)cc1C(=O)Nc1nccs1", "tested at": "10 µM", "inhibition": "-5.3%"}
{"Compound": "O=C1N=C(N2CCCCN2)S/C1=C\\c1ccc(F)cc1O", "technique": "radioligand", "tested at": "10 µM", "inhibition": "< 10%"}
